In the RNAGym collection of RNA variant scans (doi:10.1126/science.aae0568):
Variants at the floor of the assay were thinned out.

B1: tRNA (parent)
chain: GUUCCGUUGGCGUAAUGGUAACGCGUCUCCCUCCUAAGGAGAAGACUGCGGGUUCGAGUCCCGUACGGAACG

Variants of: B1
Assay: yeast fitness relative to wild type (ratio to wild type); higher = fitter; tRNA-Arg(CCU), competitive growth, 37 C, YPD
Procedure, shortened: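 Variants of the tRNA-Arg(CCU) gene were chemically synthesised with a 3% per-site mutation rate across 69 sites and placed at the native genomic locus in Saccharomyces cerevisiae. Six parallel replicates of the pooled strains were competed in YPD at 37°C for 24 hours, and gene amplicons from the start and end populations were read by 100-nucleotide paired-end sequencing. Darwinian fitness relative to wild type was derived from changes in genotype frequencies. Genotypes required ≥ 100 starting reads, and estimates < 0.5 were set to 0.5.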

| Variant | yeast fitness |
| --- | --- |
| GUUACGUUGGCGUAACAGUAACGCGUCUCCCUCCUAAGGAGAAGACUGCGGGUUCAAGUCUCGUACGGAACG [C4A U16C G17A G56A C61U] | ≤ 0.5 |
| GUUACGUUGGCGUAACAGUAACGCGUCUCCCUCCUAAGGAGAAGACUGCGGGUUCCAGUCCCGUACGGAACG [C4A U16C G17A G56C] | ≤ 0.5 |
| GUUACGUUGGCGUAACAGUAACGCGUCUCCCUCCUAAGGAGAAGACUGCGGGUUCGAGACCCGUACGGAACG [C4A U16C G17A U59A] | ≤ 0.5 |
| GUUACGUUGGCGUAACGGUAACGCGUCUCCCUCCGAAGGAGAAGUCUGCGAGUUCGAGUCCCGUACGGAACG [C4A U16C U35G A45U G51A] | ≤ 0.5 |
| GUUACGUUGGCGUAAUGGAAACGCGUUUCCCUCCUAAGGAGAAGACUGCGGGUUCGAGUCCCGUACGGAACG [C4A U19A C27U] | 0.562 |
| GUUACGUUGGCGUAAUGGCAACGCGUCUCCCUCCUAAGGAGGAGACUGCGGGUUCGAGUGCCGUACGGAACG [C4A U19C A42G C60G] | ≤ 0.5 |
| GUUACGUUGGCGUAAUGGGAACGCGUCUCCCUCCUAAGGAGAAGACUGCGGGUUCGAGUCCCGUACGGCACG [C4A U19G A69C] | 0.587 |
| GUUACGUUGGCGUAAUGGUAACGCGACUCCCGCCUAAGGAGCAGACUGCGGGUUCGUGUCCCGUACGGAACG [C4A U26A U32G A42C A57U] | ≤ 0.5 |
| GUUACGUUGGCGUAAUGGUAACGCGACUCCCGCCUAAGGAGAAGACUGCGGGUUCGAGUCCCGUGCGGAACG [C4A U26A U32G A65G] | 0.793 |
| GUUACGUUGGCGUAAUGGUAACGCGACUCCCGCCUAAGGAGAAGACUGCGGGAUCGAGUCCAGUACGCAACG [C4A U26A U32G U53A C62A G68C] | ≤ 0.5 |
| GUUACGUUGGCGUAAUGGUAACGCGCCUCCCUCCUAAGGAGAAGACUGCGGGUUCGAGUCCCGUACGGAACG [C4A U26C] | 0.972 |
| GUUACGUUGGCGUAAUGGUAACGCGCCUCCCUCCUAGGGAGAAGACUGCGGGUUCGAGUCCCGUACCGAACG [C4A U26C A37G G67C] | ≤ 0.5 |
| GUUACGUUGGCGUAAUGGUAACGCGGCUCCCUCCUAAGGAGAACACUGCGGGUUCCAAUCCCGUACGCAACG [C4A U26G G44C G56C G58A G68C] | ≤ 0.5 |
| GUUACGUUGGCGUAAUGGUAACGCGGCUCCCUCCUAAGGAGAACACUGCGGGUUCGAAUCCCGUACGCAACG [C4A U26G G44C G58A G68C] | 0.558 |
| GUUACGUUGGCGUAAUGGUAACGCGGCUCCCUCCUAAGGAGAAGACUGCGGGGUCGAGUCCCGUACGGAACG [C4A U26G U53G] | ≤ 0.5 |
| GUUACGUUGGCGUAAUGGUAACGCGUCACCCUCCUAAGGAGAAGACUGCGGGUUCGAGUCCUGUAAGGAACG [C4A U28A C62U C66A] | ≤ 0.5 |
| GUUACGUUGGCGUAAUGGUAACGCGUCCCCCUCCUAAGGAGAAGACUGCGGGUUCGAGUCCCGUACGGAACG [C4A U28C] | 0.64 |
| GUUACGUUGGCGUAAUGGUAACGCGUCCCCCUCCUAAGGAGAAGACCGCGGGUUCGAGUCCCGUACGGAACG [C4A U28C U47C] | ≤ 0.5 |
| GUUACGUUGGCGUAAUGGUAACGCGUCGCCUUCCUAAGGCGAAGACUGCGGGUUCGGGUCCCGUACGGAACG [C4A U28G C31U A40C A57G] | ≤ 0.5 |

| Variant | yeast fitness |
| --- | --- |
| GUUACGUUGGCGUAAUGGUAACGCGUCGCCCUCCUAAGGAGAAGACUAGUGGUUCGAGUCCCGUACGGAACG [C4A U28G G48A C49G G50U] | ≤ 0.5 |
| GUUACGUUGGCGUAAUGGUAACGCGUCUCCCACCUAAGGAGAAGACUGCGGGUUCGGGUCCCGUUCGGAACG [C4A U32A A57G A65U] | ≤ 0.5 |
| GUUACGUUGGCGUAAUGGUAACGCGUCUCCCACCUAACGAGAAGACAGCGGGUUCGAGUCCCGUACGGAACG [C4A U32A G38C U47A] | ≤ 0.5 |
| GUUACGUUGGCGUAAUGGUAACGCGUCUCCCCCCUAAGGAGAAGACUGCGGGUUCGAGUCCCGUACGGAACG [C4A U32C] | 0.912 |
| GUUACGUUGGCGUAAUGGUAACGCGUCUCCCCCCUAAGGUGAAGACUGCGGGUUCGAGUCCCGUACGGUACG [C4A U32C A40U A69U] | ≤ 0.5 |
| GUUACGUUGGCGUAAUGGUAACGCGUCUCCCCCCUAAGGUGAAGACUGGGGGUUCGAGUCCCGUACGCAACG [C4A U32C A40U C49G G68C] | ≤ 0.5 |
| GUUACGUUGGCGUAAUGGUAACGCGUCUCCCCCCUAAGGAGCAGACUGCGGGUUCGAGUCCCGUACGGAACG [C4A U32C A42C] | 0.578 |
| GUUACGUUGGCGUAAUGGUAACGCGUCUCCCCCCUAAGGAGAAGACUCCGGGUUUGAGUCCCGUACGGAACG [C4A U32C G48C C55U] | ≤ 0.5 |
| GUUACGUUGGCGUAAUGGUAACGCGUCUCCCCCCUAAGGAGAAGACUGCGGGUUCGAGGCCCGUACGGAACG [C4A U32C U59G] | ≤ 0.5 |
| GUUACGUUGGCGUAAUGGUAACGCGUCUCCCUCCAAUGGAGAAGACUGCGGGUUCGAGUCCCGUACUGAACG [C4A U35A A37U G67U] | ≤ 0.5 |
| GUUACGUUGGCGUAAUGGUAACGCGUCUCCCUCCAAAGGAGAAGACCGUGGGUUCGAGUCCAGUACGGGACG [C4A U35A U47C C49U C62A A69G] | ≤ 0.5 |
| GUUACGUUGGCGUAAUGGUAACGCGUCUCCCUCCCAAGGAGAAGACUGCGGGUUCGUGUCCCGUACGGAACG [C4A U35C A57U] | ≤ 0.5 |
| GUUACGUUGGCGUAAUGGUAACGCGUCUCCCUCCGAAGGAGAAGACUGCGGGUUCGAGUCCCGUACGGAACG [C4A U35G] | 0.564 |
| GUUACGUUGGCGUAAUGGUAACGCGUCUCCCUCCUAAGGAGAAGACAGCGGGUUCGAGUCCCGUACGGAGCG [C4A U47A A70G] | 0.536 |
| GUUACGUUGGCGUAAUGGUAACGCGUCUCCCUCCUAAGGAGAAGACUGCGGGAUCGAGUCCCGUACGGAACG [C4A U53A] | 0.769 |
| GUUACGUUGGCGUAAUGGUAACGCGUCUCCCUCCUAAGGAGAAGACUGCGGGCUCGAGUCCCGUACCGAACG [C4A U53C G67C] | 0.537 |
| GUUACGUUGGCGUAAUGGUAACGCGUCUCCCUCCUAAGGAGAAGACUGCGGGUCCGAGUCGCGUACGGAACG [C4A U54C C61G] | ≤ 0.5 |
| GUUACGUUGGCGUAAUGGUAACGCGUCUCCCUCCUAAGGAGAAGACUGCGGGUGCGAGUCCCGUACGGAACG [C4A U54G] | 0.612 |
